HNF4A DNA FP: change in binding of human HNF4 alpha to DNA; activity change, % at 10 µM; HNF4a-FITC DNA binding, fluorescence polarization, 1 h; AID 1224865; 360,000 tested, 0.3% active; P41235; in the data active = activity change above about 30%, passing the limit was not always enough
Target sequence (P41235 whole entry, looked up): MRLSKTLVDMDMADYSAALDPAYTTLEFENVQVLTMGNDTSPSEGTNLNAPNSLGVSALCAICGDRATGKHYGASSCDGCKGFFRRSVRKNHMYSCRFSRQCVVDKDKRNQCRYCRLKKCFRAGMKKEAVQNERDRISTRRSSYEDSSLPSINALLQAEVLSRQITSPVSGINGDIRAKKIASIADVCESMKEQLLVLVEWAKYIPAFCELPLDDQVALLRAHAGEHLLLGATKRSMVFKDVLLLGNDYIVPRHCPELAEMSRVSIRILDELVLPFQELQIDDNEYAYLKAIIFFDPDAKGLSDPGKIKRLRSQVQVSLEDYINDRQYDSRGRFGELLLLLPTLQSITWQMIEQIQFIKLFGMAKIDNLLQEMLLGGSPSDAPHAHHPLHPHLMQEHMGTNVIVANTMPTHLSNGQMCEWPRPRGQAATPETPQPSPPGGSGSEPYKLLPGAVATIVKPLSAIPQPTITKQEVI
TPT1 inh: inhibitors of Candida albicans tRNA 2'-phosphotransferase TPT1; 300,000 tested, 0.81% active; inhibition, % at 5 µM; recombinant caTPT1, FP RNA substrate dephosphorylation;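 active = inhibition above the mean of all tested compounds plus 3 SD, set per screening campaign, cut at about 24% in these data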;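 also: plate controls were DMSO alone for no effect and ferristatin control at 100 nM for full effect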
IDE inh: inhibitors of human insulin-degrading enzyme in cells; inhibition, % at 5.59 µM; P14735; 320,000 tested, 0.41% active; HEK cells, FAbetaB cleavage, fluorescence polarization;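 active = percent inhibition above the average of all tested compounds plus 3 SD, set per screening campaign, cut at about 16% in these data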;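 also: IDE supplied by intact live HEK cells; FP after avidin binding of uncleaved biotin substrate so inhibition keeps polarization high; 0% = DMSO wells and 100% = 60 µM reference IDE inhibitor Ii1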
CSN inh: CSN deneddylation inhibition. Q92905. Purified CSN, SCF-Nedd8-OG deneddylation, fluorescence polarization. inhibition, % at 12.5 µM. 360,000 tested, 0.38% active. AID 651999;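 active = pattern-corrected inhibition above about 35%, with an unprinted fluorescence ratio check between 0.5 and 1.5, limit read from the data, passing the limit was not always enough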;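 also: 0% = enzyme with substrate and 100% = substrate without enzyme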
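Assay system: purified human Csn5 enzyme expressed in HEK293T cells; Input: 0.24 nM Csn5 enzyme, final concentration; Reagent: 10 nM SCFSkp2-Nedd8OG; Compound dosing: 12.5 µM single point; Times: reaction 90 min, room temperature; Technique: fluorescence polarization readout.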
Tb MetRS inh: Trypanosoma brucei MetRS inhibition; purified T. brucei MetRS, ATP depletion, Kinase-Glo luminescence; inhibition, % at 11.9 µM; 360,000 tested, 0.4% active;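 active = inhibition above a per-plate cutoff of the control wells' mean inhibition plus 3 SD, cut at about 5.5% in these data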;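 also: 0% = DMSO wells median and 100% = median of wells with control inhibitor compound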
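Material – parasite MetRS enzyme · Medium – HEPES-MgCl2-KCl buffer plus DTT, spermine, BSA, pyrophosphatase · Reagent – ATP, methionine and E. coli bulk tRNA substrates · Times – 15 min enzyme-compound preincubation, 2 h reaction, 10 min detection, 25 °C · Measured by – luminescence of leftover ATP · Evaluation – percent inhibition relative to median high and low control wells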
IDE cell activ: activators of human insulin-degrading enzyme in cells; HEK cells, FAbeta-B cleavage, fluorescence polarization; 0% vehicle, 100% cell-free pure enzyme wells; AID 493087; activation, % at 5.96 µM; P14735; 340,000 tested, 0.073% active;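 active = activation above the mean of all tested compounds plus 3 SD, set per screening campaign, cut at about 17% in these data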
TbMetRS confirm: confirmation of Trypanosoma brucei MetRS inhibitors. shares compounds with Tb MetRS inh. T. brucei MetRS enzyme, luminescence (ATP depletion). inhibition, % at 11.9 µM. 1,400 tested, 93% active. AID 624412; in the data active = inhibition above about 7%
Jurkat tox: kills Jurkat cells in T. brucei MetRS counterscreen | shares compounds with Tb MetRS inh | Jurkat cells viability, ATP luminescence | AID 624413 | 1,400 tested, 12% active | inhibition, % at 8.3 µM; in the data active = inhibition above about 15%;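 also: 0% = vehicle and 100% = reference inhibitor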
TbMetRS FP orth: orthogonal test for Trypanosoma brucei MetRS inhibitors. shares compounds with Tb MetRS inh. purified T. brucei MetRS, fluorescence polarization. inhibition, % at 11.9 µM. 1,400 tested, 44% active. AID 651607; in the data active = inhibition above about 17%;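 also: 0% = vehicle wells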
* hit, by the source's call; · = no result shown; ! = not confirmed by another sample. This is a sample that favours compounds with a hit; in the whole collection about 1.7% have one here.

SMILES	HNF4A DNA FP	TPT1 inh	IDE inh	CSN inh	Tb MetRS inh	IDE cell activ	TbMetRS confirm	Jurkat tox	TbMetRS FP orth
O=C(NCC1CCOCC1)c1ccc(-c2ccc(F)c(F)c2)c2ccoc12	0	·	·	27	-1	·	·	·	·
CNc1nc(N)c([N+](=O)[O-])c(Nc2cccc(Cl)c2)n1	3	0	2	6	0	·	·	·	·
O=C(Cn1c(NCCO)nc2ccccc21)c1ccc([N+](=O)[O-])cc1	4	0	-2	2	20*	-1	3	6	7
Cc1ccc(N/C=C/C(=O)c2cccs2)cc1C	1	3	3	-3	0	·	·	·	·
C=Cc1cnc([N+](=O)[O-])n1C	2	·	·	1	0	·	·	·	·
O=C(O)c1cccc(-c2ccc(/C=N/n3cnc4sc5c(c4c3=O)CCCC5)o2)c1	·	0	0	·	·	·	·	·	·
CCC(Oc1ccccc1C)C(=O)N1CCCN(C)CC1 (stereo not given)	4	-4	-2	-1	0	3	·	·	·
CCN(CC)S(=O)(=O)c1cc(NC(=O)c2ccc(-n3cncn3)c([N+](=O)[O-])c2)ccc1C	5	1	0	7	18*	5	47*	35*	39*
O=C(NNC(=O)c1cc2ccccc2[nH]1)OCc1ccccc1	3	·	3	-2	13*	-2	46*	-12	19*
O=C(O)c1cccc(-n2c(O)c(C=C3N=c4ccccc4=N3)sc2=S)c1	4	14	11	3	18*	-10	41*	-3	14
Cc1ccc(NC(=O)CCC(=O)N/N=C/c2ccccc2O)cc1	1	-4	0	1	-1	-2	·	·	·
O=C1NC(c2cccc([N+](=O)[O-])c2)Oc2ccccc21 (stereo not given)	1	-5	-1	-6	-1	-8	·	·	·
O=c1cc(CSc2ccc(Cl)cc2)[nH]c2[nH]n(-c3ccccc3)c(=O)c12	2	-4	-4	3	8.5*	-7	26*	17*	7
O=C(c1ccncc1)c1ccc(N2CCN(C3CC(=O)N(Cc4ccccc4)C3=O)CC2)cc1 (stereo not given)	-3	1	5	3	15*	-1	28*	13	6
O=C(NCc1cc(Cl)cc(Cl)c1)c1csc([C@@H]2C[C@H](O)[C@@H](CO)O2)n1	-2	·	·	1	22*	·	60*	-2	35*
C[C@H](CO)N1C[C@H](C)[C@@H](CN(C)S(=O)(=O)c2ccccc2)Oc2ccc(NC(=O)Nc3ccccc3)cc2C1=O	2	·	1	-3	7.2*	2	19*	-3	3
O=C(OCc1ccccc1)N1CCC2CC1c1cc(/C=C/CCCSc3ncccn3)ccc12 (stereo not given)	1	·	·	-1	-2	·	·	·	·
COc1ccc2c(c1)[nH]c1c(N3CCN(Cc4ccc5c(c4)OCO5)CC3)ncnc12	-1	-3	14	-1	2	-15	·	·	·
CCOC(=O)/C=C/c1cccc(OC)c1O	1	·	·	-4	-1	·	·	·	·
CCCOc1ccc(CNC(=S)Nc2ccccc2)cc1Cl	3	-2	8	-9	-1	0	·	·	·
O=C1CC(SCc2nc3ccccc3[nH]2)C(=O)N1c1ccc(F)c(Cl)c1 (stereo not given)	6	-1	1	2	29*	-8	21*	7	6
CC(C)C(C)NC(=O)COC(=O)c1cc(S(=O)(=O)N(C)C)ccc1N1CCCC1 (stereo not given)	·	-1	10	·	·	·	·	·	·
O=C1CC(SCc2nc3ccccc3[nH]2)C(=O)N1c1cccc(F)c1 (stereo not given)	2	1	2	2	26*	-6	23*	17*	10
O=C(CSc1ccc(-c2nc3ccccc3[nH]2)cn1)N1CCN(C(=O)c2ccco2)CC1	2	3	-1	5	7.8*	-11	15*	15*	12
O=C1NC2(Nc3ccccc31)C(=O)Nc1ccccc12 (stereo not given)	5	7	2	0	-1	3	·	·	·
SMILES	HNF4A DNA FP	TPT1 inh	IDE inh	CSN inh	Tb MetRS inh	IDE cell activ	TbMetRS confirm	Jurkat tox	TbMetRS FP orth
COC(=O)C1=CN(c2cccc(OCc3ccccc3)c2)C(N)=C(C#N)C1c1cccc(F)c1 (stereo not given)	17	·	·	1	0	·	·	·	·
c1ccc(Nc2ccnc(Nc3ccccc3)n2)cc1	-4	-1	4	-6	10*	-1	24*	14	14
O=C(NC1CCCCC1)N1CCCC(c2nc3ccccc3[nH]2)C1 (stereo not given)	5	0	1	2	9.2*	-1	16*	-2	9
COc1ccc(NC(=O)CS(=O)(=O)Cc2nc(-c3ccc(C)cc3)oc2C)cc1	2	0	-2	3	0	4	·	·	·
Clc1ccc(-c2nnc(SCc3nc4ccccc4[nH]3)o2)c(Cl)c1	0	-3	3	-2	78*	4	101*	5	90*
Cc1scc(C(=O)N2CCN(S(C)(=O)=O)CC2)c1-c1ccccc1	0	4	-7	-6	24*	-1	4	2	-3
CCc1cc(Cn2nc(-c3ccccc3)cc2C(=O)NCc2cccc(Br)c2)on1	-4	·	0	-6	53*	1	77*	4	69*
O=C(CC(=O)Nc1ccc(F)cc1)Nc1ccc(F)cc1	-4	2	-1	3	7.0*	-3	18*	-8	6
N#CC1=C(N)Oc2cc(N)ccc2C1c1ccccc1Cl (stereo not given)	-28	·	·	0	0	1	·	·	·
O=C(NCc1ccc2c(c1)OCO2)C1CC(=O)N(c2ccc(Cl)cc2)C1 (stereo not given)	1	-3	-5	2	8.9*	0	16*	2	8
CC(=O)c1ccc(N2CCN(C(=O)CCCn3c(=O)[nH]c4ccccc4c3=O)CC2)cc1	-1	1	7	-1	23*	-10	32*	4	16
COc1ccc(N2C(=O)C(CC(=O)Nc3ccc(Cl)cc3)N(NC(=O)c3cccc(F)c3)C2=S)cc1 (stereo not given)	2	-2	-2	-3	39*	-2	51*	-9	24*
COc1ccc(Oc2nc(OC)cc(OC)n2)cc1	1	-2	-3	-4	0	-3	·	·	·
